Calls of active or inactive are those of the source. No cut-off for these calls is given here.

For data set [1], the target named is T1, Human immunodeficiency virus type 1 integrase (Human immunodeficiency virus 1, UniProt Q7ZJM1).
In data set [2] the target is T1, Human immunodeficiency virus type 1 integrase. Description: Inhibition of strand transfer activity of HIV-1 integrase using [gamma-32P]-labeled DNA as substrate. The method in brief:
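Gel-based assay with radiolabelled oligonucleotide substrate and Mg2+ cofactor, measuring strand transfer by recombinant HIV-1 integrase. IC50 determined.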

The test system of data set [3] is Human immunodeficiency virus 1. Briefly: Antiviral activity against HIV-1 harboring wild type integrase infected in human HOS cells pretreated with compound for 3 hrs by single-round HIV-1 infectivity assay. Type of data set: functional, organism-based. The conditions noted are these: Human immunodeficiency virus 1, HOS.
In data set [4] the test system is Human immunodeficiency virus 1. Description: Antiviral activity against raltegravir-resistant HIV-1 harboring integrase Y143R mutant infected in human HOS cells pretreated with compound for 3 hrs by single-round HIV-1 infectivity assay. The conditions noted are these: Human immunodeficiency virus 1, HOS. Type of data set: functional, organism-based.
Data set [5] has as its system Human immunodeficiency virus 1. Briefly: Antiviral activity against raltegravir-resistant HIV-1 harboring integrase N155H mutant infected in human HOS cells pretreated with compound for 3 hrs by single-round HIV-1 infectivity assay. Type of data set: functional, organism-based. The settings on record: Human immunodeficiency virus 1, HOS.
Data set [6] deals with Human immunodeficiency virus 1. Description: Antiviral activity against raltegravir-resistant HIV-1 harboring integrase G140S/Q148H double mutant infected in human HOS cells pretreated with compound for 3 hrs by single-round HIV-1 infectivity assay. The conditions noted are these: Human immunodeficiency virus 1, HOS. The class given is functional, organism-based.
The subject of data set [7] is Human immunodeficiency virus 1. Briefly: Ratio of EC50 for raltegravir-resistant HIV-1 harboring integrase Y143R mutant infected in human HOS cells to EC50 for HIV-1 harboring integrase wild type integrase infected in human HOS cells. The class given is functional.
Data set [8] relates to Human immunodeficiency virus 1. Description: Ratio of EC50 for raltegravir-resistant HIV-1 harboring integrase N155H mutant infected in human HOS cells to EC50 for HIV-1 harboring integrase wild type integrase infected in human HOS cells. The class given is functional.
Data set [9] has as its system Human immunodeficiency virus 1. Briefly: Ratio of EC50 for raltegravir-resistant HIV-1 harboring integrase G140S/Q148H double mutant infected in human HOS cells to EC50 for HIV-1 harboring integrase wild type integrase infected in human HOS cells. Type of data set: functional.
Data set [10] has as its system Human immunodeficiency virus 1. Briefly: Antiviral activity against INSTI-resistant HIV-1 harboring integrase R263K mutant infected in human HOS cells pretreated with compound for 3 hrs by single-round HIV-1 infectivity assay. The class given is functional, organism-based. The settings on record: Human immunodeficiency virus 1, HOS. The method, boiled down:
(§1)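 VSV-g-pseudotyped single-round HIV-1 luciferase vector (WT or mutant IN) made in 293T cells by calcium phosphate transfection, supernatant harvested at 48 h. HOS cells were seeded the day before, then pretreated with compound, 11 serial dilutions from 10 μM to 0.0005 μM, at 37 °C for 3 h. Virus was added and cells kept 48 h at 37 °C. Luciferase was read and normalised to infectivity without compound.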

Data set [11] concerns Human immunodeficiency virus 1. Briefly: Antiviral activity against INSTI-resistant HIV-1 harboring integrase G118R mutant infected in human HOS cells pretreated with compound for 3 hrs by single-round HIV-1 infectivity assay. The settings on record: Human immunodeficiency virus 1, HOS. Type of data set: functional, organism-based. The method, boiled down:
as §1

Data set [12] deals with Human immunodeficiency virus 1. Briefly: Ratio of EC50 for INSTI-resistant HIV-1 harboring integrase R263K mutant infected in human HOS cells to EC50 for HIV-1 harboring integrase wild type integrase infected in human HOS cells. Type of data set: functional.
Data set [13] relates to Human immunodeficiency virus 1. Briefly: Ratio of EC50 for INSTI-resistant HIV-1 harboring integrase G118R mutant infected in human HOS cells to EC50 for HIV-1 harboring integrase wild type integrase infected in human HOS cells. The class given is functional.
The test system of data set [14] is HOS. Description: Cytotoxicity against human HOS cells assessed as ATP level by luciferase reporter assay. The class given is cell-based. The method, boiled down:
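HOS cells were exposed to compound and viability was read as ATP level by luciferase reporter. […] SI is CC50 divided by WT-vector EC50.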
(In general: Reporter assays use an easily measured gene product as a stand-in for the process of interest.)

Data set [15] is described as follows: Selectivity index, ratio of CC50 for human HOS cells to EC50 for HIV-1 harboring wild type integrase infected in human HOS cells. The class given is toxicity, cell-based. The conditions noted are these: read-out: Ratio CC50/EC50. The method in brief: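 HOS cells were exposed to compound and viability was read as ATP level by luciferase reporter. SI is CC50 divided by WT-vector EC50.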

For data set [16], the system named is Human immunodeficiency virus 1. Briefly: Antiviral activity against HIV-1 harboring wild type integrase infected in human HOS cells pretreated with compound for 3 hrs by single-round HIV-1 infectivity assay in presence of 5% fetal bovine serum. The class given is functional, organism-based. The settings on record: Human immunodeficiency virus 1, HOS. The method, boiled down:
as §1

The subject of data set [17] is Human immunodeficiency virus 1. Description: Antiviral activity against HIV-1 harboring wild type integrase infected in human HOS cells pretreated with compound for 3 hrs by single-round HIV-1 infectivity assay in presence of 10% fetal bovine serum. The settings on record: Human immunodeficiency virus 1, HOS. The class given is functional, organism-based. The method in brief:
as §1

Data set [18] concerns Human immunodeficiency virus 1. Briefly: Antiviral activity against HIV-1 harboring wild type integrase infected in human HOS cells pretreated with compound for 3 hrs by single-round HIV-1 infectivity assay in presence of 15% fetal bovine serum. The class given is functional, organism-based. The conditions noted are these: Human immunodeficiency virus 1, HOS. The method, boiled down:
as §1

The target in data set [19] is Human immunodeficiency virus type 1 reverse transcriptase (Human immunodeficiency virus 1) (UniProt Q72547). Description: Inhibition of HIV-1 DNA-dependent DNA polymerase activity of reverse transcriptase after 60 mins by agarose gel electrophoresis.
Data set [20] in a line: Retention time of the compound by HPLC analysis. The class given is physicochemical. The method in brief:
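Preparative HPLC run as a linear gradient of solvent B over 30 min, starting at 30% B and ending at 70% or 80% B depending on the compound. Retention time was taken at elution.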

Data set [21] deals with Human immunodeficiency virus type 1 reverse transcriptase (Human immunodeficiency virus 1) (UniProt Q72547). Briefly: Inhibition of HIV-1 reverse transcriptase RNase H activity-mediated -8 cleavage assessed as retention of -17 cleavage at 10 uM by agarose gel electrophoresis.
The target is the same in data set [22]. Description: Inhibition of HIV-1 RNase H activity of reverse transcriptase assessed as full length RNA level at 10 uM by agarose gel electrophoresis.
For data set [23] the target is unchanged. Description: Inhibition of HIV-1 reverse transcriptase RNase H activity-mediated -8 cleavage assessed as retention of -17 cleavage after 10 to 15 mins by agarose gel electrophoresis.

T1 sequence (Q7ZJM1 whole entry): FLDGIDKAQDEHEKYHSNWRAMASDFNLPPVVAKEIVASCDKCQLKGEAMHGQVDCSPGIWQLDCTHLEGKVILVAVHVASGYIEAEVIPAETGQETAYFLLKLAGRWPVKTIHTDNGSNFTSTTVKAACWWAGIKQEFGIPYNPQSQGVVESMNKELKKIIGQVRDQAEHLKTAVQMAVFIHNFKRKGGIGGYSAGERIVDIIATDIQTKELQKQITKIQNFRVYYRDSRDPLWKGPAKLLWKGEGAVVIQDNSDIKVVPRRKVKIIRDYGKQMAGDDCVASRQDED

For orientation: IC50 means the concentration that inhibits the measured activity by half. Lower therefore signals inhibition by little substance. A word on the EC50: it is the concentration needed to bring the measured effect to its halfway point. As a reminder, the CC50 is the concentration at which the toxic effect on the cells reaches its halfway point. Turning to `CC(=O)OCCNc1c(C(=O)NCc2ccc(F)cc2F)c(=O)n(O)c2ncccc12`, the IC50 in data set [1] came out at 5.3 µM; in data set [2], 0.027 µM. Moreover, the EC50 in data set [3] was found to be 0.0045 µM; in [4], 0.0048 µM; in [5], 0.0031 µM; in data set [6] it was 0.035 µM; in [10] it was 0.016 µM; in [11] it was 0.044 µM. The EC50 in data set [16], in [17] and in data set [18] was 0.0045 µM in each case. Moreover, the “Ratio EC50” value in data set [7] turned out to be 1; in data set [8], 0.69; in data set [9] it was 8; in data set [12], 4; in data set [13], 10. The CC50 in data set [14] was over 250 µM. Further, the selectivity ratio in data set [15] is over 55600. Also, the inhibition result in data set [19] and in data set [21] was “Active” each time. Further, in [20], the Retention_time was determined as 23.6 min.
As to `Nc1c(C(=O)NCc2ccc(F)cc2F)c(=O)n(O)c2ncccc12`, the EC50 in [3] came to 0.0011 µM; in data set [10] it was 0.0064 µM; in [11], 0.016 µM; in data set [16], 0.0011 µM; in data set [17] it was 0.0011 µM; in data set [18], 0.0011 µM. The CC50 in data set [14] is over 250 µM. Further, the inhibition entry in [19] and in data set [21] was “Active” in each case. In [20], this compound registered a Retention_time of 19.5 min.
On to `COC(=O)CNc1c(C(=O)NCc2ccc(F)cc2F)c(=O)n(O)c2ncccc12`, for which the IC50 in [1] amounted to 0.71 µM; in [2], 0.021 µM. Also, the EC50 came to 0.0038 µM in data set [3]; 0.0046 µM in data set [4]; 0.019 µM in [5]; 0.036 µM in data set [6]; 0.026 µM in data set [10]; 0.041 µM in [11]. Besides, the EC50 in [16] was determined as 0.0038 µM; in [17], 0.003 µM; in [18], 0.003 µM. Further, the “Ratio EC50” value is 1 in [7]; 5 in data set [8]; 9 in data set [9]; 7 in data set [12]; 11 in data set [13]. In addition, the CC50 in data set [14] is over 250 µM. Further, the selectivity ratio in data set [15] is over 65800. Further, the inhibition entry in data set [19] and in [23] was “Active” in each case. The inhibition result in [22] was “inactive”. In addition, in data set [20], the Retention_time was determined as 28.4 min.
As to `C[C@@H]1CCO[C@H]2Cn3cc(C(=O)NCc4ccc(F)cc4F)c(=O)c(O)c3C(=O)N12` [DOLUTEGRAVIR], the EC50 was determined as 0.0016 µM in data set [3]; 0.0043 µM in [4]; 0.0036 µM in [5]; 0.0058 µM in [6]; 0.011 µM in data set [10]; 0.013 µM in data set [11].
With `O=C(NCc1ccc(F)cc1F)c1c(NCCO)c2cccnc2n(O)c1=O`, the IC50 turned out to be 0.55 µM in data set [1] and 0.01 µM in data set [2]. Further, the EC50 stood at 0.0052 µM in [3]; 0.0046 µM in [4]; 0.025 µM in [5]; 0.043 µM in data set [6]; 0.026 µM in [10]; 0.027 µM in [11]. Also, the “Ratio EC50” value in [7] came out at 0.88; in data set [8], 5; in data set [9], 8; in data set [12], 5; in data set [13] it was 5. For the same compound, the CC50 in data set [14] is 24 µM. For the same compound, the selectivity ratio in data set [15] is 4620. This compound came in with a Retention_time in [20] of 21.6 min.

The record behind these values is ChEMBL document CHEMBL3286128 (J Med Chem, 2014).
